Experimental data reported in ChEMBL document CHEMBL1126926, “Nonprostanoid prostacyclin mimetics. 5. Structure-activity relationships associated with [3-[4-(4,5-diphenyl-2-oxazolyl)-5- oxazolyl]phenoxy]acetic acid” (J Med Chem, 1993).

How the values were obtained:
Homo sapiens [1] = organism: Homo sapiens; assay: (§1) In vitro inhibition of 5.86 uM ADP-induced human platelet aggregation in platelet rich plasma (PRP); type: functional
In short: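 Human blood drawn into 1/10 volume 3.8% sodium citrate and spun 10 min at 140g to give platelet-rich plasma. Compound in DMSO added to PRP 3 min before 5.86 μM ADP. Aggregation read by Born turbidimetric aggregometry (Mustard modification) against vehicle controls over various concentrations. IC50 taken from dose-response curves, single determinations or mean of duplicates.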

Homo sapiens [2] = organism: Homo sapiens; assay: as §1; type: functional; remark: listed apart in the source
Homo sapiens [3] = organism: Homo sapiens; assay: Inhibitory concentration for displacing [3H]iloprost from human platelet membrane at 5.4 nM at 37 degree C
Homo sapiens [4] = organism: Homo sapiens; assay: Compound tested for percent inhibition against 5.86 uM ADP-induced human platelet aggregation in platelet rich plasma (PRP); type: functional
In short: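 Citrated human PRP (blood spun 10 min at 140g) preincubated 3 min with compound in DMSO, then challenged with 5.86 μM ADP. Born aggregometry (Mustard modification), compared with vehicle controls. Value is percent inhibition at a single stated concentration, from a single experiment or mean of duplicates.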

| IC50 (Homo sapiens [1]) | SMILES | also measured |
| --- | --- | --- |
| 2500 nM | O=C(O)CCCCCCCCc1nc(-c2ccccc2)c(-c2ccccc2)o1 | – |
| > 75000 nM | O=C(O)CCCCOc1ccccc1-c1nc(-c2ccccc2)c(-c2ccccc2)o1 | – |
| 7200 nM | O=C(O)CCCCCc1ocnc1-c1nc(-c2ccccc2)c(-c2ccccc2)o1 | – |
| – | O=C(O)COc1cccc(-c2ocnc2-c2nc(-c3ccccc3)c(-c3ccccc3)o2)c1 | IC50 (Homo sapiens [2]): 27 nM; IC50 (Homo sapiens [3]): 5.4 nM |
| 11100 nM | O=C(O)COc1cccc(-c2ccccc2-c2nc(-c3ccccc3)c(-c3ccccc3)o2)c1 | – |
| 130 nM | c1ccc(-c2nc(-c3ncoc3-c3cccc(OCc4nn[nH]n4)c3)oc2-c2ccccc2)cc1 | – |
| 420 nM | O=C(O)CCCCCCc1ocnc1-c1nc(-c2ccccc2)c(-c2ccccc2)o1 | – |
| > 76000 nM | N#CCOc1cccc(-c2ocnc2-c2nc(-c3ccccc3)c(-c3ccccc3)o2)c1 | Inhibition (Homo sapiens [4]): 14% |
| 30 nM | O=C(O)COc1cccc(-c2ocnc2-c2nc(-c3ccccc3)c(-c3ccccc3)[nH]2)c1 | – |
| – | Cc1nc(-c2nc(-c3ccccc3)c(-c3ccccc3)o2)c(-c2cccc(OCC(=O)O)c2)o1 | IC50 (Homo sapiens [2]): 50 nM; IC50 (Homo sapiens [3]): 36.6 nM |
| – | O=C(O)COc1cccc(-c2[nH]ncc2-c2nc(-c3ccccc3)c(-c3ccccc3)o2)c1 | IC50 (Homo sapiens [2]): 180 nM |
| > 72000 nM | O=C(O)COc1cccc(-c2ocnc2-c2onc(-c3ccccc3)c2-c2ccccc2)c1 | Inhibition (Homo sapiens [4]): 36% |
| > 80000 nM | O=C(O)CCCc1ocnc1-c1nc(-c2ccccc2)c(-c2ccccc2)o1 | Inhibition (Homo sapiens [4]): 44% |
| – | O=C(O)COc1cccc(/C=C\c2nc(-c3ccccc3)c(-c3ccccc3)o2)c1 | IC50 (Homo sapiens [3]): 6 nM |
| > 75000 nM | O=C(O)CCCOc1ccccc1-c1nc(-c2ccccc2)c(-c2ccccc2)o1 | – |
| – | Cn1ncc(-c2nc(-c3ccccc3)c(-c3ccccc3)o2)c1-c1cccc(OCC(=O)O)c1 | IC50 (Homo sapiens [2]): 1060 nM; IC50 (Homo sapiens [3]): 337 nM |
| > 70000 nM | O=C(O)COc1cccc(-c2ocnc2-c2nnc(-c3ccccc3)n2-c2ccccc2)c1 | – |
| > 73000 nM | O=C(O)COc1ccc(-c2ocnc2-c2nc(-c3ccccc3)c(-c3ccccc3)o2)cc1 | Inhibition (Homo sapiens [4]): 44% |
| 15900 nM | O=C(O)CCCCc1ocnc1-c1nc(-c2ccccc2)c(-c2ccccc2)o1 | – |
| – | Cn1cc(-c2nc(-c3ccccc3)c(-c3ccccc3)o2)c(-c2cccc(OCC(=O)O)c2)n1 | IC50 (Homo sapiens [2]): 650 nM; IC50 (Homo sapiens [3]): 302 nM |
| 11600 nM | O=C(O)CCCCCCCc1ocnc1-c1nc(-c2ccccc2)c(-c2ccccc2)o1 | – |
| 150 nM | O=C(O)COc1cccc(-c2ocnc2-c2nc(-c3ccccc3)c(-c3ccccc3)s2)c1 | – |
| > 60000 nM | O=C(O)COc1cccc(-c2oc(-c3ccccc3)nc2-c2nc(-c3ccccc3)c(-c3ccccc3)o2)c1 | Inhibition (Homo sapiens [4]): 36% |
| 160 nM | O=C(O)COc1cccc(-c2ncoc2-c2nc(-c3ccccc3)c(-c3ccccc3)o2)c1 | – |
| 100 nM | Cc1ccc(-c2nc(-c3ncoc3-c3cccc(OCC(=O)O)c3)oc2-c2ccc(C)cc2)cc1 | – |
| 450 nM | O=C(O)COc1cccc(-c2ocnc2-c2nc(-c3ccsc3)c(-c3ccsc3)o2)c1 | – |
| 8 nM | CCCCC[C@H](O)/C=C/[C@@H]1[C@H]2C/C(=C/CCCC(=O)O)O[C@H]2C[C@H]1O [EPOPROSTENOL] | – |
| – | CC#CCC(C)[C@H](O)/C=C/[C@@H]1[C@H]2C/C(=C/CCCC(=O)O)C[C@H]2C[C@H]1O (some centres not stated) [ILOPROST] | IC50 (Homo sapiens [3]): 47.7 nM |
